Assay results as given in ChEMBL document CHEMBL2331424, “Synthesis and biological evaluation of novel neuroprotective agents for paraquat-induced apoptosis in human neuronal SH-SY5Y cells” (2013).

What was measured:
[1] = Neuroprotective activity in human SH-SY5Y cells assessed as cell viability after paraquat-induced toxicity at 10 uM incubated for 2 hrs prior to paraquat challenge measured after 24 hrs by MTT assay (reference value: 62.05 +/- 0.47%)
[2] = target: T1, Prostaglandin G/H synthase 2 (Homo sapiens) (UniProt P35354); assay: Ratio of resveratrol IC50 to compound IC50 for inhibition of prostaglandin H-2 synthase (unknown origin)
T1 sequence (whole entry): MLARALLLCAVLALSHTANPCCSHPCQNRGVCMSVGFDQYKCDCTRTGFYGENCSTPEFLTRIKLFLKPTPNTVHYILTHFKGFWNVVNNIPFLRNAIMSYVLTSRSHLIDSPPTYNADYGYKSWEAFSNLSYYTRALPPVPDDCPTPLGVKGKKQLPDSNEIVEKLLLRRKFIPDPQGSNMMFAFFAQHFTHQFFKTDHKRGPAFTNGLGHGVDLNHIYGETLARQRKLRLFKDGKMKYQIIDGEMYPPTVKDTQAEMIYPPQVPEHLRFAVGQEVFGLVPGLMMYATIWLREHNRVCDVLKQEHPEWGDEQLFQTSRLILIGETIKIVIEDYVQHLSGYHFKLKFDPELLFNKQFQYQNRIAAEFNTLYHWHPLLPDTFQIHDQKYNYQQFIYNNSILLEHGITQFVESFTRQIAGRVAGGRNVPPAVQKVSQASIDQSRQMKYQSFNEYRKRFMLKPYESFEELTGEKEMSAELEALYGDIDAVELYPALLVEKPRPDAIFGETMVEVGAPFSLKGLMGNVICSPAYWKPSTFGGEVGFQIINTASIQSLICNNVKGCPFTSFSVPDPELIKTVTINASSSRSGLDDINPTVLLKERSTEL

SH-SY5Y [3] = assay: Neuroprotective activity in human SH-SY5Y cells assessed as decrease in paraquat-induced intracellular ROS level incubated for 4 hrs prior to paraquat challenge measured after 2 hrs by fluorescence microscopic analysis
[4] = Neuroprotective activity in paraquat-stimulated human SH-SY5Y cells assessed as downregulation of Bax expression incubated for 4 hrs prior to paraquat challenge measured after 24 hrs by Western blotting analysis; type: functional, cell-based
In short: (§1)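 SH-SY5Y in DMEM/F12 with 10% FBS pre-incubated with compound (0.1-10 μM, 4 h), then paraquat 250 μM. Western blot for caspase-3 and caspase-9 cleavage, Bax, Bcl-2, SOD or GPx, with GAPDH as loading control. HRP secondary antibodies and ECL detection, bands quantified. ≥3 independent experiments in duplicate; ANOVA with Dunnett's test.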

SH-SY5Y [5] = assay: Neuroprotective activity in human SH-SY5Y cells assessed as decrease in paraquat-induced nuclear morphological changes incubated for 4 hrs prior to paraquat challenge measured after 24 hrs by Hoechst 33342 staining-based fluorescence microscopic analysis
[6] = Neuroprotective activity in paraquat-stimulated human SH-SY5Y cells assessed as upregulation of Bcl2 expression incubated for 4 hrs prior to paraquat challenge measured after 24 hrs by Western blotting analysis; type: functional, cell-based
In short: as §1

[7] = Neuroprotective activity in paraquat-stimulated human SH-SY5Y cells assessed as upregulation of SOD expression incubated for 4 hrs prior to paraquat challenge measured after 24 hrs by Western blotting analysis; type: functional, cell-based
In short: as §1

SH-SY5Y [8] = assay: Neuroprotective activity in human SH-SY5Y cells assessed as decrease in paraquat-induced proteolytic cleavage of procaspase-3 incubated for 4 hrs prior to paraquat challenge measured after 24 hrs by Western blotting analysis; type: functional, cell-based
In short: as §1

[9] = Neuroprotective activity in paraquat-stimulated human SH-SY5Y cells assessed as upregulation of GPx expression incubated for 4 hrs prior to paraquat challenge measured after 24 hrs by Western blotting analysis; type: functional, cell-based
In short: as §1

SH-SY5Y [10] = assay: Neuroprotective activity in human SH-SY5Y cells assessed as decrease in paraquat-induced proteolytic cleavage of procaspase-9 incubated for 4 hrs prior to paraquat challenge measured after 24 hrs by Western blotting analysis; type: functional, cell-based
In short: as §1

Row | Structure (SMILES) | viability at 10 µM [1] [%] | also measured
1 | COc1ccc(/C=C2/c3cc(OC)cc(OC)c3[C@@H](c3ccccc3)[C@@H]2c2cc(OC)cc(OC)c2)cc1 | 64 | –
2 | COc1ccc([C@@H]2c3c(OC)cc(OC)cc3C(O)[C@H]2c2cc(OC)cc(OC)c2)cc1 (relative stereo) | 59 | –
3 | Oc1ccc([C@@H]2c3c(O)cc(O)cc3[C@H]3[C@H](c4ccc(O)cc4)c4c(O)cc(O)cc4[C@@H]23)cc1 (racemic) [PALLIDOL] | 72.4 | –
4 | COc1ccc([C@@H]2c3c(OC)cc(OC)cc3C(=O)[C@H]2c2cc(OC)cc(OC)c2)cc1 (relative stereo) | 59.9 | –
5 | O=C1c2cc(O)cc(O)c2[C@@H](c2ccccc2)[C@@H]1c1cc(O)cc(O)c1 | 65 | –
6 | COc1cc(OC)cc([C@@H]2C(=O)c3cc(OC)cc(OC)c3[C@H]2c2ccccc2)c1 (single isomer, unassigned) | 65 | –
7 | Oc1ccc(/C=C2/c3cc(O)cc(O)c3[C@@H](c3ccc(O)cc3)[C@@H]2c2cc(O)cc(O)c2)cc1 (racemic) | 57.9 | –
8 | Oc1ccc(/C=C/c2cc(O)cc(O)c2)cc1 [RESVERATROL] | 66.3 | –
9 | COc1ccc(CC2=C(c3cc(OC)cc(OC)c3)[C@@H](c3ccc(OC)cc3)c3c(OC)cc(OC)cc32)cc1 | 61.4 | –
10 | COc1ccc([C@@H]2c3c(OC)cc(OC)cc3[C@H]3[C@H](c4ccc(OC)cc4)c4c(OC)cc(OC)cc4[C@@H]23)cc1 | 63.6 | –
11 | Oc1ccc([C@@H]2c3c(O)cc(O)cc3[C@H]3[C@H](c4ccccc4)c4c(O)cc(O)cc4[C@@H]23)cc1 | 77.2 | –
12 | COc1ccc(C2C(c3cc(OC)cc(OC)c3)=Cc3cc(OC)cc(OC)c32)cc1 (configuration not stated) | 58.6 | –
13 | COc1ccc(CSC2c3cc(OC)cc(OC)c3[C@@H](c3ccccc3)[C@@H]2c2cc(OC)cc(OC)c2)cc1 (some centres not stated) | 60.6 | –
14 | C=C1c2cc(OC)cc(OC)c2[C@@H](c2ccc(OC)cc2)[C@@H]1c1cc(OC)cc(OC)c1 | 58.2 | –
15 | COc1ccc(/C=C2\c3cc(OC)cc(OC)c3[C@@H](c3ccc(OC)cc3)[C@@H]2c2cc(OC)cc(OC)c2)cc1 | 63.6 | –
16 | COc1ccc(/C=C2\c3cc(OC)cc(OC)c3[C@@H](c3ccccc3)[C@@H]2c2cc(OC)cc(OC)c2)cc1 | 65.3 | –
17 | Oc1ccc([C@H]2Oc3cc(O)cc4c3[C@@H]2c2cc(O)cc3c2[C@@H](c2cc(O)cc5c2[C@@H]4[C@H](c2ccc(O)cc2)O5)[C@H](c2ccc(O)cc2)O3)cc1 | – | Ratio IC50 [2]: 3
18 | COc1ccc(C2C(c3cc(OC)cc(OC)c3)=C(C)c3cc(OC)cc(OC)c32)cc1 (configuration not stated) | 55.8 | –
19 | Oc1ccc(CC2=C(c3cc(O)cc(O)c3)C(c3ccc(O)cc3)c3c(O)cc(O)cc32)cc1 (configuration not stated) | 89.6 | Activity (SH-SY5Y [3]): Dose-dependent effect; Activity [4]: Dose-dependent effect; Activity (SH-SY5Y [5]): Dose-dependent effect; Activity [6]: Dose-dependent effect; Activity [7]: Dose-dependent effect; Activity (SH-SY5Y [8]): Dose-dependent effect; Activity [9]: Dose-dependent effect; Activity (SH-SY5Y [10]): Dose-dependent effect
20 | COc1ccc(/C=C2/c3cc(OC)cc(OC)c3[C@@H](c3ccc(OC)cc3)[C@@H]2c2cc(OC)cc(OC)c2)cc1 | 62.4 | –
21 | COc1cc(OC)cc([C@@H]2C(O)c3cc(OC)cc(OC)c3[C@H]2c2ccccc2)c1 (relative stereo) | 63.9 | –
22 | O=C1c2cc(O)cc(O)c2[C@@H](c2ccc(O)cc2)[C@@H]1c1cc(O)cc(O)c1 [ISOPAUCIFLORAL F] | 58.5 | –
23 | COc1ccc(CSC2c3cc(OC)cc(OC)c3[C@@H](c3ccc(OC)cc3)[C@@H]2c2cc(OC)cc(OC)c2)cc1 (some centres not stated) | 65.2 | –
24 | Oc1ccc(CC2=C(c3cc(O)cc(O)c3)C(c3ccccc3)c3c(O)cc(O)cc32)cc1 (configuration not stated) | 82.9 | –
